The results in this text go back to ChEMBL document CHEMBL3352796, “Enantioselective Synthesis and Profiling of Two Novel Diazabicyclooctanone β-Lactamase Inhibitors” (ACS Med Chem Lett, 2014).

A short description of data set [1]: Hydrolytic solution stability in pH 7.4 aqueous phosphate buffer at 37 degC by HPLC-UV method. Type of data set: physicochemical. The method, boiled down:
(§1)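 Compound held in aqueous phosphate buffer, pH 7.4, at 37 °C or 70 °C. Hydrolytic stability is reported as half-life in hours.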

Data set [2] is described as follows: Hydrolytic solution stability in pH 7.4 aqueous phosphate buffer at 70 degC by HPLC-UV method. Type of data set: physicochemical. The method, boiled down:
as §1

Data set [3] concerns Klebsiella pneumoniae. Description: Inhibition of Klebsiella pneumoniae CTX-M-15 pre-incubated with enzyme for 5 mins before nitrocefin substrate addition by colorimetric assay.
A short description of data set [4]: Inhibition of Enterobacter cloacae KPC-2 pre-incubated with enzyme for 5 mins before nitrocefin substrate addition by colorimetric assay.
The nature of data set [5]: Inhibition of Pseudomonas aeruginosa AmpC pre-incubated with enzyme for 5 mins before nitrocefin substrate addition by colorimetric assay.
The test system of data set [6] is Klebsiella pneumoniae. In words: Inhibition of Klebsiella pneumoniae OXA-48 pre-incubated with enzyme for 5 mins before nitrocefin substrate addition by colorimetric assay.

`NC(=O)[C@@H]1[C@@H]2C[C@@H]2[C@@H]2CN1C(=O)N2OS(=O)(=O)[O-].[Na+]`: the values for the half-life in data set [1] and in data set [2] were 112 h and 8.2 h, respectively. For the same molecule, the IC50 turned out to be 0.14 µM in data set [3], 0.85 µM in data set [4], 4.5 µM in data set [5] and 1.3 µM in data set [6].
Take `NC(=O)[C@@H]1[C@H]2C[C@H]2[C@@H]2CN1C(=O)N2OS(=O)(=O)[O-].[Na+]`: in data set [2], the half-life is over 264 h. The IC50 was found to be 0.48 µM in data set [3], 6.7 µM in data set [4], 2 µM in data set [5] and 28 µM in data set [6].
In the case of `C[C@]1(Cn2ccnn2)[C@H](C(=O)O)N2C(=O)C[C@H]2S1(=O)=O` [TAZOBACTAM], the half-life in data set [2] was 7.7 h. Moreover, the IC50 is under 0.007 µM in data set [3], 39 µM in data set [4], 3.4 µM in data set [5] and 3.6 µM in data set [6].
